Experimental findings from ChEMBL document CHEMBL3352313 (J Med Chem, 2014) are described below.

Where only a bound is given, the exact number is not on record here.

The subject of data set [1] is Plasma. The data set is described as follows: Fraction unbound in human plasma at 5 uM incubated for 4 hrs at 37 degC by equilibrium dialysis based LC/MS/MS analysis. The format is ADME, cell-free. In a few lines: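 Fraction unbound measured in rat and human plasma and in rat brain homogenate.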
Data set [2] is filed under the species Homo sapiens. The data set is described as follows: Selectivity index, ratio of EC50 for human muscarinic acetylcholine receptor subtype 1 to EC50 for human muscarinic acetylcholine receptor subtype 5.
The target in data set [3] is T1, Muscarinic acetylcholine receptor M2 (Homo sapiens, UniProt P08172).
T1 sequence (P08172 whole entry): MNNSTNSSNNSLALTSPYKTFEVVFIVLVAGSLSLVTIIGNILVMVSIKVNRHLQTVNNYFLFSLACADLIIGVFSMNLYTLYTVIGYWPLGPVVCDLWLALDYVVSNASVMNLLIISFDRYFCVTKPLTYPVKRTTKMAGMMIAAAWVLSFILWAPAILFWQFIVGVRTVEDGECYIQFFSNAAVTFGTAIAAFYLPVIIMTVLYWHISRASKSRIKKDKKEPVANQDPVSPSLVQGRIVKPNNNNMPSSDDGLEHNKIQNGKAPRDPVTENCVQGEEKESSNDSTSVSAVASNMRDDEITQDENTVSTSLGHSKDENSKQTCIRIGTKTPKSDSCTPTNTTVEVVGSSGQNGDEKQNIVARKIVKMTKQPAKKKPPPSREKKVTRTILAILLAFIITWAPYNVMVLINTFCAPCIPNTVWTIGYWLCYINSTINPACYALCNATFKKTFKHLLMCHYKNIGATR
Nature of the data set: Activity at human muscarinic acetylcholine receptor subtype 2 expressed in CHO cells co-transfected with chimeric Gqi5 by calcium mobilization assay. The data set is classed as functional, cell-based. Put shortly:
(§1)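 Muscarinic subtype selectivity by fluorescence calcium mobilization in highly expressing CHO lines with similar receptor levels; Gi/o-coupled M2 and M4 cells co-transfected with chimeric Gqi5 to couple to Ca2+ mobilization. Read-outs are PAM EC50 and ACh max response. Mean ± SEM of at least three independent determinations.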

The target of data set [4] is T2, Muscarinic acetylcholine receptor M1 (Homo sapiens) (UniProt P11229).
T2 sequence (whole entry): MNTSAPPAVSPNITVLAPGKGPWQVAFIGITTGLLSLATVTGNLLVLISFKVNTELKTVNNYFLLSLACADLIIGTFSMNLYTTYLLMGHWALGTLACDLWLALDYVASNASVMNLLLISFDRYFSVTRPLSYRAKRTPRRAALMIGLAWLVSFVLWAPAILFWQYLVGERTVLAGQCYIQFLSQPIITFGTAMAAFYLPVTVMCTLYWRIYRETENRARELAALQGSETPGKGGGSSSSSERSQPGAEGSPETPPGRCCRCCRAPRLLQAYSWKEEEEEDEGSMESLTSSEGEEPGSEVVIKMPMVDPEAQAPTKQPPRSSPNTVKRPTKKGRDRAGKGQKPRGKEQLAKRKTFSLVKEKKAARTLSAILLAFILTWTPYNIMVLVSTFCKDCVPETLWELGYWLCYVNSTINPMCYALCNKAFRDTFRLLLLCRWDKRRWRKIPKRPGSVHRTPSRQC
The data set is described as follows: Activity at human muscarinic acetylcholine receptor subtype 1 expressed in CHO cells by calcium mobilization assay relative to acetylcholine. The data set is classed as functional, cell-based. In a few lines: as §1

Data set [5] deals with T3, Muscarinic acetylcholine receptor M5 (Homo sapiens, UniProt P08912).
T3 sequence (P08912 whole entry): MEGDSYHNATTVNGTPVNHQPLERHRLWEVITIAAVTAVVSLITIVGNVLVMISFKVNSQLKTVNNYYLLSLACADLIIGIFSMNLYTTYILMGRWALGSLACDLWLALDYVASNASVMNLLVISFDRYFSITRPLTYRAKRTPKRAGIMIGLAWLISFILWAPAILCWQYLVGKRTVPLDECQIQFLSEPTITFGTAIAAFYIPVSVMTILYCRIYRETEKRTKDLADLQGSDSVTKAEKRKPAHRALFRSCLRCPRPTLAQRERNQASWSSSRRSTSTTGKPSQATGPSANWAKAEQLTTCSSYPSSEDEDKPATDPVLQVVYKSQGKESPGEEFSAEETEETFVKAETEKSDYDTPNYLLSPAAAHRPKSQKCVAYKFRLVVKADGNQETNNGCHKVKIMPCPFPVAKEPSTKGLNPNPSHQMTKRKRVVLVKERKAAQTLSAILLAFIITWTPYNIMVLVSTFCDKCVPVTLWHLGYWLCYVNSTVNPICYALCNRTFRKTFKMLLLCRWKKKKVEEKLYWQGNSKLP
The data set is described as follows: Positive allosteric modulator activity at human muscarinic acetylcholine receptor subtype 5 expressed in CHO cells by calcium mobilization assay. The format is functional, cell-based. As to conditions: read-out: EC50.

Data set [6] deals with T4, Muscarinic acetylcholine receptor M1 (Homo sapiens, UniProt P11229).
T4 sequence (P11229 whole entry): T2 sequence (whole entry)
The data set is described as follows: Activity at human muscarinic acetylcholine receptor subtype 1 expressed in CHO cells by calcium mobilization assay. The format is functional, cell-based. Put shortly: as §1

In data set [7] the test system is Rattus norvegicus. Nature of the data set: Brain to plasma partition coefficient, Kp of the compound in Sprague-Dawley rat 1 mg/kg, iv administered as single dose after 15 mins by LC/MS/MS utilizing electrospray ionization method. The format is ADME, organism-based. As to conditions: 0.25 h. Details: dose 1 mg/kg, route intravenous. Put shortly: (§2)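 Male Sprague–Dawley rats (n = 3) dosed 1 mg/kg intravenously. Brain and plasma levels at 15 min after administration give Kp. Kp,uu is the unbound brain-plasma partition coefficient.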

Data set [8] concerns the target T5, Muscarinic acetylcholine receptor M2 (Rattus norvegicus, UniProt P10980).
T5 sequence (P10980 whole entry): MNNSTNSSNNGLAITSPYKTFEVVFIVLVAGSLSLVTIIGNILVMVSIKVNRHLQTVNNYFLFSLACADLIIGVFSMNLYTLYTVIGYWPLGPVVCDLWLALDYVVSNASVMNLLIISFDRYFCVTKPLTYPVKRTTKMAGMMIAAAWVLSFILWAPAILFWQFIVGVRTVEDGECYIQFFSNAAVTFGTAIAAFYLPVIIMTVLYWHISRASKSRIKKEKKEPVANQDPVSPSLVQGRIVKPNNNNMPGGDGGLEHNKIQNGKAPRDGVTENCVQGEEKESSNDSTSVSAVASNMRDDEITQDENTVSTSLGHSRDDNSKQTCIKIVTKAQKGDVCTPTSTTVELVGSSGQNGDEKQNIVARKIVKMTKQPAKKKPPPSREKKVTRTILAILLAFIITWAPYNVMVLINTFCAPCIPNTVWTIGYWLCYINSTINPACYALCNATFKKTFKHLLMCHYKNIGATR
The data set is described as follows: Activity at rat muscarinic acetylcholine receptor subtype 2 expressed in CHO cells co-transfected with chimeric Gqi5 by calcium mobilization assay. The format is functional, cell-based. Put shortly:
as §1

Data set [9] deals with Rattus norvegicus. The data set is described as follows: Unbound brain-to-plasma concentration ratio in Sprague-Dawley rat 1 mg/kg, iv administered as single dose after 15 mins by LC/MS/MS utilizing electrospray ionization method. The format is ADME, organism-based. The arrangement: dose 1 mg/kg, route intravenous. As to conditions: 0.25 h. In a few lines: as §2
Data set [10] is described as follows: Elimination half life in Sprague-Dawley rat 1 mg/kg, iv administered as single dose by LC/MS/MS utilizing electrospray ionization method. The format is ADME, organism-based. The arrangement: dose 1 mg/kg, route intravenous. As to conditions: in vivo, read-out: beta t1/2.
The species named for data set [11] is Homo sapiens. Nature of the data set: Selectivity index, ratio of EC50 for human muscarinic acetylcholine receptor subtype 3 to EC50 for human muscarinic acetylcholine receptor subtype 5.

As to `CCN(Cc1ccccc1C(F)(F)F)C(=O)C1CCN(S(=O)(=O)c2ccc3[nH]ncc3c2)CC1`, the Fu in data set [1] came out at 0.015. The Ratio EC50 in data set [2] and in data set [11] was over 10 in each case. Further, the EC50 in data set [3] is over 30 µM; in data set [5] it was 0.19 µM; in data set [6] it was 5.4 µM; in data set [8], over 30 µM. Further, the %max in data set [4] amounted to 52%. Moreover, in data set [7], the Kp came out at 0.36. Moreover, in data set [9], the “K(p,uu,brain)” value is 0.28. The half-life in [10] was found to be 22 min.
